Measurements published in ChEMBL document CHEMBL1129042, “Discovery of novel retinoic acid receptor agonists having potent antiproliferative activity in cervical cancer cells” (J Med Chem, 1996).

What was measured:
[1] = molecular target: T1, Retinoic acid receptor gamma (Homo sapiens) (UniProt P13631); assay: Percent transcriptional activation relative to ATRA in CV-1 cells expressing Retinoic acid receptor RAR gamma; assay type: functional, cell-based
T1 sequence (whole entry): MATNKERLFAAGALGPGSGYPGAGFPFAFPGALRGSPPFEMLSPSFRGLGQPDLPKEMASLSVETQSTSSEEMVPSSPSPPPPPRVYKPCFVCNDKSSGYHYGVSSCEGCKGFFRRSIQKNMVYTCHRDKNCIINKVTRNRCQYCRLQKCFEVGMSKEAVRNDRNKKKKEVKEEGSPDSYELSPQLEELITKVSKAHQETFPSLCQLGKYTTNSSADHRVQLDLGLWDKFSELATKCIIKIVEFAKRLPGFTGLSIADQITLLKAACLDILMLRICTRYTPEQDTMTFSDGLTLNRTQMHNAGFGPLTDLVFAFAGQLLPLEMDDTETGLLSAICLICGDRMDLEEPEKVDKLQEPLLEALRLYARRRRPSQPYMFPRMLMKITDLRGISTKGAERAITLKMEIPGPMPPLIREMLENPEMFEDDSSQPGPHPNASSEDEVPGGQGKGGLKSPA
Procedure, shortened: (§1)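 Cotransfection transactivation assay in CV-1 cells. Full dose-response curves ran from 10^-12 to 10^-5 M. Efficacy is expressed as percent of the ATRA response, with ATRA set at 100%. Values are mean ± SEM of at least three separate experiments, each with triplicate determinations.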

[2] = molecular target: T2, Retinoic acid receptor alpha (Homo sapiens) (UniProt P10276); assay: Percent transcriptional activation relative to ATRA in CV-1 cells expressing Retinoic acid receptor RAR alpha; assay type: functional, cell-based; procedure, shortened: as §1
T2 sequence (whole entry): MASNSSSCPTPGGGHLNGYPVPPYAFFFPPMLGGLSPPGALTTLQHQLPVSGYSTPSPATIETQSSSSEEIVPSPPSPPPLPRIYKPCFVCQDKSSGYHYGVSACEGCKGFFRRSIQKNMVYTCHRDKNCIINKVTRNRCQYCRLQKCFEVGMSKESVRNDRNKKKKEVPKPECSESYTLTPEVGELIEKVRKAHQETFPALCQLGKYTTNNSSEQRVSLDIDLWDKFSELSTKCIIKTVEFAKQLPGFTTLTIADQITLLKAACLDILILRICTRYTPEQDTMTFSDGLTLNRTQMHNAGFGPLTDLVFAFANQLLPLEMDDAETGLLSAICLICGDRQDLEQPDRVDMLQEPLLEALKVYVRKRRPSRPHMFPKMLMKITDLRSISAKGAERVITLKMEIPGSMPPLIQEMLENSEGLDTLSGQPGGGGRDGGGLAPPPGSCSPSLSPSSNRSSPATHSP

[3] = molecular target: T3, Retinoic acid receptor RXR-beta (Homo sapiens) (UniProt P28702); assay: Percent transcriptional activation relative to ATRA in CV-1 cells expressing Retinoid X receptor RXR beta; assay type: functional, cell-based; procedure, shortened: as §1
T3 sequence (whole entry): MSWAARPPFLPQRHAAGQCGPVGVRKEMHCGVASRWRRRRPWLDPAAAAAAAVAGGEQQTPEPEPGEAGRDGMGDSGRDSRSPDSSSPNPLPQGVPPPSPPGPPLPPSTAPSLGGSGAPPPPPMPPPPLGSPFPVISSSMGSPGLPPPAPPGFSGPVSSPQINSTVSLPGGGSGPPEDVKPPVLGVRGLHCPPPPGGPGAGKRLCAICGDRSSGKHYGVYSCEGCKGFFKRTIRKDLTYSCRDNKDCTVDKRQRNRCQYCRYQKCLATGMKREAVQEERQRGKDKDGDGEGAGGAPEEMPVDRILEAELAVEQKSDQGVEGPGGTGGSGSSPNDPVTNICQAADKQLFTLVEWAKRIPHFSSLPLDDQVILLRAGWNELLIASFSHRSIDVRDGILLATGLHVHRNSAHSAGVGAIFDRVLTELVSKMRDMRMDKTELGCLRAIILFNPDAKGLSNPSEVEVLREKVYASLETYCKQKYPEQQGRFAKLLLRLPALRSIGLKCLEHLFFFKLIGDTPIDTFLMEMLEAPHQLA

[4] = molecular target: T4, Retinoic acid receptor RXR-beta (Homo sapiens, UniProt P28702); assay: Inhibition of [3H]9-cis-RA binding to Retinoid X receptor RXR beta
T4 sequence (P28702 whole entry): T3 sequence (whole entry)

[5] = molecular target: T5, Retinoic acid receptor RXR-alpha (Homo sapiens, UniProt P19793); assay: Inhibition of [3H]9-cis-RA binding to Retinoid X receptor RXR alpha
T5 sequence (P19793 whole entry): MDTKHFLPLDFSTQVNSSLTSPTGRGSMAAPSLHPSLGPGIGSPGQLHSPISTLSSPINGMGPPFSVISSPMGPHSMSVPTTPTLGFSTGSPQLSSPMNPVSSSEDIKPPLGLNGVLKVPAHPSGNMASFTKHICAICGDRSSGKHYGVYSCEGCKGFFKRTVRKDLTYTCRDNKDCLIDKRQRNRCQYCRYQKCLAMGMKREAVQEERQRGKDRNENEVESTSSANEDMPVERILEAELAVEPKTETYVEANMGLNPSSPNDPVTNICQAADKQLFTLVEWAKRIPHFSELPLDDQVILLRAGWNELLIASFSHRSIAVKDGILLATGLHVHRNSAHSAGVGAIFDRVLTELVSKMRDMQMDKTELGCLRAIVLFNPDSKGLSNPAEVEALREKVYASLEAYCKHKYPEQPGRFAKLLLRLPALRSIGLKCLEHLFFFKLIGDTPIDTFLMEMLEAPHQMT

[6] = molecular target: T4, Retinoic acid receptor RXR-beta; assay: Transcriptional activation in CV-1 cells expressing Retinoid X receptor RXR beta; assay type: functional, cell-based
[7] = molecular target: T6, Retinoic acid receptor alpha (Homo sapiens, UniProt P10276); assay: Inhibition of [3H]ATRA binding to Retinoic acid receptor RAR alpha
T6 sequence (P10276 whole entry): T2 sequence (whole entry)

[8] = molecular target: T7, Retinoic acid receptor beta (Homo sapiens, UniProt P10826); assay: Inhibition of [3H]ATRA binding to Retinoic acid receptor RAR beta
T7 sequence (P10826 whole entry): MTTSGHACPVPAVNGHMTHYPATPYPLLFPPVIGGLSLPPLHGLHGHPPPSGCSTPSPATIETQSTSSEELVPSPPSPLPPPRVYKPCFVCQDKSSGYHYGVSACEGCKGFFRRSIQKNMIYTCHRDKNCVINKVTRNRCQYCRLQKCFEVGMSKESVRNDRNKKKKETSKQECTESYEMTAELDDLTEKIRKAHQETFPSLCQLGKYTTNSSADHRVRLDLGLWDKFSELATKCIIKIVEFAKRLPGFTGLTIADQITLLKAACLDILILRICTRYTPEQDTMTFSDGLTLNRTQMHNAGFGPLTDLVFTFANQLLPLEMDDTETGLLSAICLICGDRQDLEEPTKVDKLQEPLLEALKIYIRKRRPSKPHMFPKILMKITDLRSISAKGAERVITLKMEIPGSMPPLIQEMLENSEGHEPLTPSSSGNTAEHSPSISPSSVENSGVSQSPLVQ

[9] = molecular target: T7, Retinoic acid receptor beta; assay: Transcriptional activation in CV-1 cells expressing Retinoic acid receptor RAR beta; assay type: functional, cell-based
[10] = molecular target: T8, Retinoic acid receptor RXR-gamma (Homo sapiens, UniProt P48443); assay: Inhibition of [3H]9-cis-RA binding to Retinoid X receptor RXR gamma
T8 sequence (P48443 whole entry): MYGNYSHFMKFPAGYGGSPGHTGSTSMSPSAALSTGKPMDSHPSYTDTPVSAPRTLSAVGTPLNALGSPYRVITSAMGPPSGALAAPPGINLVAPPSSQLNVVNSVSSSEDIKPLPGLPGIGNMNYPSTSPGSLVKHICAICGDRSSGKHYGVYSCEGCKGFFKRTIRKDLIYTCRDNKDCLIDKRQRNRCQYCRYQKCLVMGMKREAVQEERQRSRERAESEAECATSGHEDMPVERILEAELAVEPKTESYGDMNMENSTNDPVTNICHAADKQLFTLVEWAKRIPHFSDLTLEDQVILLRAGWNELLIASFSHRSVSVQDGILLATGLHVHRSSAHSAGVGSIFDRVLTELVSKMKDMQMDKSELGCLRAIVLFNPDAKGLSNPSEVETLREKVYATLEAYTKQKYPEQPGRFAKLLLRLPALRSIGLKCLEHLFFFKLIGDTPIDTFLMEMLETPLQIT

[11] = molecular target: T8, Retinoic acid receptor RXR-gamma; assay: Transcriptional activation in CV-1 cells expressing Retinoid X receptor RXR gamma; Not active; assay type: functional, cell-based
[12] = molecular target: T5, Retinoic acid receptor RXR-alpha; assay: Transcriptional activation in CV-1 cells expressing Retinoid X receptor RXR alpha; Not active; assay type: functional, cell-based
[13] = molecular target: T8, Retinoic acid receptor RXR-gamma; assay: Transcriptional activation in CV-1 cells expressing Retinoid X receptor RXR gamma; assay type: functional, cell-based
[14] = molecular target: T6, Retinoic acid receptor alpha; assay: Transcriptional activation in CV-1 cells expressing Retinoic acid receptor RAR alpha; assay type: functional, cell-based
[15] = molecular target: T5, Retinoic acid receptor RXR-alpha; assay: Transcriptional activation in CV-1 cells expressing Retinoid X receptor RXR alpha; assay type: functional, cell-based

SMILES: CC(/C=C/C=C(\C)c1cc(C(C)(C)C)cc(C(C)(C)C)c1)=C\C(=O)O (stereo in doubt; form 2) [listing 1 of 2 here]
- Efficacy [1]: 48%
- Efficacy [2]: 31%

SMILES: CC(/C=C/C=C(\C)c1cc(C(C)(C)C)cc(C(C)(C)C)c1)=C\C(=O)O (stereo in doubt; form 1) [listing 1 of 2 here]
- Efficacy [1]: 58%
- Efficacy [2]: 39%
- Efficacy [3]: 27%

SMILES: CC1=C(/C=C/C(C)=C/C=C/C(C)=C/C(=O)O)C(C)(C)CCC1
- Efficacy [1]: 100%
- Efficacy [2]: 100%
- Efficacy [3]: 100%

SMILES: CC1=C(/C=C/C(C)=C\C=C\C(C)=C\C(=O)O)C(C)(C)CCC1
- Efficacy [1]: 93%
- Efficacy [2]: 81%
- Efficacy [3]: 128%

SMILES: CC(/C=C/C=C(\C)c1cc(C(C)(C)C)cc(C(C)(C)C)c1)=C\C(=O)O (stereo in doubt; form 2) [listing 2 of 2 here]
- Ki [4]: 560 nM
- Ki [5]: 223 nM
- EC50 [6]: Not Active
- Ki [7]: 1.1 nM
- Ki [8]: 0.7 nM
- EC50 [9]: 2.2 nM
- Ki [10]: 320 nM
- EC50 [11]: Not Active
- EC50 [12]: Not Active

SMILES: CC(/C=C/C=C(\C)c1cc(C(C)(C)C)cc(C(C)(C)C)c1)=C\C(=O)O (stereo in doubt; form 1) [listing 2 of 2 here]
- Ki [4]: 10.2 nM
- Ki [5]: 4.6 nM
- EC50 [6]: 87 nM
- Ki [7]: 63.5 nM
- EC50 [13]: 77 nM
- EC50 [14]: 65 nM
- Ki [8]: 90 nM
- EC50 [15]: 134 nM
- EC50 [9]: 24 nM
- Ki [10]: 9.3 nM
